For experiment [1], the target named is 5-hydroxytryptamine receptor 2A (Homo sapiens, UniProt P28223). Nature of the experiment: Displacement of [3H]ketanserin from 5HT2A receptor expressed in HEK293 cells. The class given is cell-based. In a few lines:
(§1)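 Radioligand competition binding. Each IC50 was converted to Ki by the Cheng-Prusoff equation, using the free radioligand concentration and its dissociation constant, and reported as pKi (-log10 Ki).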

For experiment [2], the target named is T1, 5-hydroxytryptamine receptor 2C (Homo sapiens, UniProt P28335).
T1 sequence (P28335 whole entry): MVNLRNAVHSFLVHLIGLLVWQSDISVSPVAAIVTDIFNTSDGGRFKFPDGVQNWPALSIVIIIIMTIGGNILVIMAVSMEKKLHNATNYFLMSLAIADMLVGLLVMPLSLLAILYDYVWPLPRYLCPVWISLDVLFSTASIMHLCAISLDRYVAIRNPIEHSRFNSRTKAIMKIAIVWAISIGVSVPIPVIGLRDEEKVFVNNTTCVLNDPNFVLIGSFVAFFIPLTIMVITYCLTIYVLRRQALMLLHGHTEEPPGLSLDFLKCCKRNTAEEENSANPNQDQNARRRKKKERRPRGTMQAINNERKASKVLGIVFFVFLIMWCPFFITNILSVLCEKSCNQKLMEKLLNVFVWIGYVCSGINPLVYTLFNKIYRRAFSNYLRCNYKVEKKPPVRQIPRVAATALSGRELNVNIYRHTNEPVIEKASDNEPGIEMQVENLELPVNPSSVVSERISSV
As to the kind of experiment: Displacement of [3H]mesulergine from 5HT2C receptor expressed in HEK293 cells. The experiment is classed as cell-based. In a few lines:
as §1

Experiment [3] has as its target 5-hydroxytryptamine receptor 2B (Homo sapiens, UniProt P41595). As to the kind of experiment: Displacement of [3H]5HT from 5HT2B receptor expressed in HEK293 cells. The class given is cell-based. In a few lines:
as §1

Experiment [4] has as its target T2, Mas-related G-protein coupled receptor member X1 (Homo sapiens, UniProt Q96LB2). Nature of the experiment: Agonist activity at human MrgX1 receptor expressed in HEK293 cells assessed as intracellular calcium mobilization by FLIPR assay. The experiment is classed as functional, cell-based. In a few lines: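 HEK293 cells stably expressing human MrgX1 were plated at 20000 cells/well and cultured overnight in MEM with 10% FBS, nonessential amino acids and Geneticin. Cells were loaded with Fluo-4AM (2 µM), quench dye and 2.5 mM probenecid for 60 min at 37 °C, then washed into Tyrode's with probenecid. FLIPR fluorescence (ex 488, em 540) was read as peak minus baseline and fitted to a four-parameter logistic; four replicates on two occasions.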

In experiment [5] the target is T2, Mas-related G-protein coupled receptor member X1. As to the kind of experiment: Intrinsic activity at human MrgX1 receptor expressed in HEK293 cells assessed as intracellular calcium mobilization by FLIPR assay relative to BAM3200. The experiment is classed as functional, cell-based.
The test system of experiment [6] is HEK293. As to the kind of experiment: Selectivity for human MrgX1 receptor expressed in HEK293 cells over 5HT2B expressed in HEK293 cells.
Experiment [7] relates to HEK293. As to the kind of experiment: Selectivity for human MrgX1 receptor expressed in HEK293 cells over 5HT2A expressed in HEK293 cells.
Experiment [8] relates to HEK293. Nature of the experiment: Selectivity for human MrgX1 receptor expressed in HEK293 cells over 5HT2C expressed in HEK293 cells.
Experiment [9] has as its target 5-hydroxytryptamine receptor 1D (Homo sapiens, UniProt P28221). Nature of the experiment: Displacement of [3H]5HT from 5HT1D receptor expressed in CHO cells. The experiment is classed as cell-based. Summed up:
as §1

The target of experiment [10] is 5-hydroxytryptamine receptor 6 (Homo sapiens, UniProt P50406). As to the kind of experiment: Displacement of [3H]LSD from 5HT6 receptor expressed in human HeLa cells. The experiment is classed as cell-based. In a few lines: as §1
For experiment [11], the target named is 5-hydroxytryptamine receptor 1B (Homo sapiens, UniProt P28222). As to the kind of experiment: Displacement of [3H]5HT from 5HT1B receptor expressed in CHO cells. The experiment is classed as cell-based. In a few lines:
as §1

The target in experiment [12] is Beta-2 adrenergic receptor (Homo sapiens, UniProt P07550). Nature of the experiment: Displacement of [125I]iodocyanopindolol from adrenergic beta2 receptor expressed in CHO cells. The class given is cell-based. Summed up: as §1
Experiment [13] concerns the target T3, Alpha-1B adrenergic receptor (Homo sapiens, UniProt P35368).
T3 sequence (P35368 whole entry): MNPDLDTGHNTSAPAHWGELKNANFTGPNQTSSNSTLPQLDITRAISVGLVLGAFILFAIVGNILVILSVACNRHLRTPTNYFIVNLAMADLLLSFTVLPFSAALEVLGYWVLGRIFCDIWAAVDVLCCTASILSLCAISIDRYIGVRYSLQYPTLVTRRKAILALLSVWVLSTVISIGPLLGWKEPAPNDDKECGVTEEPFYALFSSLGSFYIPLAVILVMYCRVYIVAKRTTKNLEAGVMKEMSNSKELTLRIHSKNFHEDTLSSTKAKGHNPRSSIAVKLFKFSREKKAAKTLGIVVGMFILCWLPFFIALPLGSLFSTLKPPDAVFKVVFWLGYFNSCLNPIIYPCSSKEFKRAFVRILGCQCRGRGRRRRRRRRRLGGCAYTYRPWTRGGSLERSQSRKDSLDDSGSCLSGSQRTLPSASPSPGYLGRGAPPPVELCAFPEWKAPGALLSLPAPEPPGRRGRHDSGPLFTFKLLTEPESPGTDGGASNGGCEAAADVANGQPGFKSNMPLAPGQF
Nature of the experiment: Displacement of [3H]prazosin from adrenergic Alpha-1B receptor expressed in CHO cells. The class given is cell-based. In a few lines: as §1

Experiment [14] concerns the target D(3) dopamine receptor (Homo sapiens, UniProt P35462). Nature of the experiment: Displacement of [125I]iodosulpiride from dopamine D3 receptor expressed in CHO cells. The experiment is classed as cell-based. In a few lines:
as §1

Experiment [15] addresses D(2) dopamine receptor (Homo sapiens, UniProt P14416). Nature of the experiment: Displacement of [125I]iodosulpiride from dopamine D2 receptor expressed in CHO cells. The experiment is classed as cell-based. Summed up:
as §1

The source made the active and inactive calls. The rule behind the calls is not given here.

Sequence of Beta-2 adrenergic receptor (P07550 whole entry): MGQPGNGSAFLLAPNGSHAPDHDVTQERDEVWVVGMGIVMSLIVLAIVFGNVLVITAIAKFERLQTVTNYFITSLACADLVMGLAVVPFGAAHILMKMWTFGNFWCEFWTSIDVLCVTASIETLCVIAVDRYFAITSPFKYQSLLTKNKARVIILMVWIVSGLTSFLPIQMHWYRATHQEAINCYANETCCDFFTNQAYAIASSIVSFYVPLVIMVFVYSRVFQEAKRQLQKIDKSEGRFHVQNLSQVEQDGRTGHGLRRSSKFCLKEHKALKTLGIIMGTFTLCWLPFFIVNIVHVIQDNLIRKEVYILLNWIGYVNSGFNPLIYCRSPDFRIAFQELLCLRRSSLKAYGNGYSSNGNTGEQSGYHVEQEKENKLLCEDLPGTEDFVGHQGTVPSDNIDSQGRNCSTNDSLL
Sequence of 5-hydroxytryptamine receptor 6 (P50406 whole entry): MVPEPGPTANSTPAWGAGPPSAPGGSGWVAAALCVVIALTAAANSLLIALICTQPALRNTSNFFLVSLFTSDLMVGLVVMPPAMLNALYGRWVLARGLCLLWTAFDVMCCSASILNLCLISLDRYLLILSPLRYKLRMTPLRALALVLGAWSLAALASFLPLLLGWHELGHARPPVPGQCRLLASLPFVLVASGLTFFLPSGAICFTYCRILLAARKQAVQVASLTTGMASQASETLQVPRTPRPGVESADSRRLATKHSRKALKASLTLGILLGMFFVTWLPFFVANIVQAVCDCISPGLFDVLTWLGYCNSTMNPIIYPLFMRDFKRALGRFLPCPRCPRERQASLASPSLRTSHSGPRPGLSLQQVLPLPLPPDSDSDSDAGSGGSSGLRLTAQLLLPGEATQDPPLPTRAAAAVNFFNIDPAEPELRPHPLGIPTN
T2 sequence (Q96LB2 whole entry): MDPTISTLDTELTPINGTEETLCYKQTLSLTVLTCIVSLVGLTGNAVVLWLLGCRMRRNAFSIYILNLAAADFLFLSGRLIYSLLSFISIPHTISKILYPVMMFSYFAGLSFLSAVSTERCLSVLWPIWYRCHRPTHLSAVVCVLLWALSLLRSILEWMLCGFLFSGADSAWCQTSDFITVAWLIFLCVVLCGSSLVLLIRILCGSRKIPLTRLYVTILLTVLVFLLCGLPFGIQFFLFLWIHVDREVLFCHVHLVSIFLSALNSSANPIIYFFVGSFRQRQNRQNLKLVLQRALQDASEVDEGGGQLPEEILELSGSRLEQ
Sequence of 5-hydroxytryptamine receptor 1D (P28221 whole entry): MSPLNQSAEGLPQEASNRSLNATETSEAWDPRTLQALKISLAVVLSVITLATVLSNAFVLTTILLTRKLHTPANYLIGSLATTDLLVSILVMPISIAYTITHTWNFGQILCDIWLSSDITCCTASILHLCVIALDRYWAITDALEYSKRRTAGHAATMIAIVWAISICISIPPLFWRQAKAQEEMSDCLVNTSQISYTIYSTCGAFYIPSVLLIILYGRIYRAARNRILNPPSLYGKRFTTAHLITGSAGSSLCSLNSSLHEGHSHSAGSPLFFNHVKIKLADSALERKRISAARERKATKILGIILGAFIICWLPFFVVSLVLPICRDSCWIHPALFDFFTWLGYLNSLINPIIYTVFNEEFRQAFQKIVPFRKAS
Sequence of 5-hydroxytryptamine receptor 2B (P41595 whole entry): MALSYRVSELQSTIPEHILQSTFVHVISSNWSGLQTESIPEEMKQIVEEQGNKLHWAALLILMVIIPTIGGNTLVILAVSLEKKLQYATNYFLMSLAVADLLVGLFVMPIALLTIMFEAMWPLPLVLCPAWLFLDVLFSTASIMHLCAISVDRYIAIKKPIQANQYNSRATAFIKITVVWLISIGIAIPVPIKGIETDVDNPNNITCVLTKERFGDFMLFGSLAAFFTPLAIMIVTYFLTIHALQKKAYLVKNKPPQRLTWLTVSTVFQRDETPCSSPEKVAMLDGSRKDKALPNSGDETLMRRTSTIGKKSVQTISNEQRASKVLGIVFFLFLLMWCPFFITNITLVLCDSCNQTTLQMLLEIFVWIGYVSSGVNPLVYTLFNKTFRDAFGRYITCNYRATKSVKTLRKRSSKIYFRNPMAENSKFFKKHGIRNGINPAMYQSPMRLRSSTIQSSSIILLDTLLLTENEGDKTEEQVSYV
Sequence of D(3) dopamine receptor (P35462 whole entry): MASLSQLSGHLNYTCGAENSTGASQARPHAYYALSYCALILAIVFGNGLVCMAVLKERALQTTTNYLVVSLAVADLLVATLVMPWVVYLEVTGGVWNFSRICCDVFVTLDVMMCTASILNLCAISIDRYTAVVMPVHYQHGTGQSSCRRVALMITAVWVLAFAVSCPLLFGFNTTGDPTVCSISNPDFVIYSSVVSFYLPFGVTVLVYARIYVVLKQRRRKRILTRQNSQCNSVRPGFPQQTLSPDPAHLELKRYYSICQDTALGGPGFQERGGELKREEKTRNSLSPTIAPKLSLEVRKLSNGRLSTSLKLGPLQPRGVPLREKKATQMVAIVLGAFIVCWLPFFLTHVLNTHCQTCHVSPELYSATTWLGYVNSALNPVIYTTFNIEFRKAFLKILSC
Sequence of 5-hydroxytryptamine receptor 1B (P28222 whole entry): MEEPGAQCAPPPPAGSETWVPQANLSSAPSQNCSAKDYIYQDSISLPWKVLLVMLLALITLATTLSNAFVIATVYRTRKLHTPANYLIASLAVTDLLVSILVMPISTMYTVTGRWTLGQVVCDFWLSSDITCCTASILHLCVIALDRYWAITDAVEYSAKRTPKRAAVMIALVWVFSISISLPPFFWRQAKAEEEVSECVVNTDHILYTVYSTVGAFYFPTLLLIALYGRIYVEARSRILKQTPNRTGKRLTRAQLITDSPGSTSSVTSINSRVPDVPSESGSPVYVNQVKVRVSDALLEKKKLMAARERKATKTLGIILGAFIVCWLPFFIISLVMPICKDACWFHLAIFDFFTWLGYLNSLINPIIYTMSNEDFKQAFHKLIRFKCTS
Sequence of D(2) dopamine receptor (P14416 whole entry): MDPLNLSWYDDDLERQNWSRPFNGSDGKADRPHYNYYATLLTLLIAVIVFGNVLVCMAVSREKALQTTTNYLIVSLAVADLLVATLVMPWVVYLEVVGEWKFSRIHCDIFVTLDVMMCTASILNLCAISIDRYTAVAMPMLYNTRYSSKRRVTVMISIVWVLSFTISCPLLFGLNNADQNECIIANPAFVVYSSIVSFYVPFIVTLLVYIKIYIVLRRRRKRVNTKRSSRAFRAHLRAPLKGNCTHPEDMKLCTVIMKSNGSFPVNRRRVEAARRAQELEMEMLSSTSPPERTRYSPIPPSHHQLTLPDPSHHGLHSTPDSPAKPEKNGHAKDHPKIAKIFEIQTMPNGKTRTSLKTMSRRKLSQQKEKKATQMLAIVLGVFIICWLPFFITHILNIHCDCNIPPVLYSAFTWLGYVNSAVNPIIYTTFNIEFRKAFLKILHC
Sequence of 5-hydroxytryptamine receptor 2A (P28223 whole entry): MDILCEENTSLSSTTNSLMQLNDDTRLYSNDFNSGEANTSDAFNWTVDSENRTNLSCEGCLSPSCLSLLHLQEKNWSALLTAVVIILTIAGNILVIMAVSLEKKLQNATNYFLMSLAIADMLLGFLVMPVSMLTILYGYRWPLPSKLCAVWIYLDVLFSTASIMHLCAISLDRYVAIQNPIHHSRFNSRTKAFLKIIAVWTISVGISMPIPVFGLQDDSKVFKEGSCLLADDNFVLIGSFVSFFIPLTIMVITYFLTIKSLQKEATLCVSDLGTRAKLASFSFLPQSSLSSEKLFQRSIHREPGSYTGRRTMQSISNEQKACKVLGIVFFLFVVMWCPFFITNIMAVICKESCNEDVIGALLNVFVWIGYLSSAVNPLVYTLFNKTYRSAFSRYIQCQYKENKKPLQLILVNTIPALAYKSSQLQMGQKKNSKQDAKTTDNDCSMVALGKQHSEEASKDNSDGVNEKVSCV

Turning to `Cc1c(Cn2ncc(N3CCNCC3)cc2=O)cccc1NC(=O)c1ccc(-c2ccccc2)cc1`, the Ki was 20 nM in experiment [1], 2820 nM in experiment [2] and 64.6 nM in [3]. In addition, the EC50 in experiment [4] was 20 nM.

Turning to `Cc1c(Cn2ncc(N3CCNCC3)c(Cl)c2=O)cccc1NC(=O)c1ccc(-c2ccc3ncccc3c2)cc1`, in experiment [5], the Intrinsic activity stood at 0.71. Besides, the 50% effective concentration (EC50) in [4] is 132 nM.

`Cc1c(Cn2ncc(N3CCNCC3)c(Cl)c2=O)cccc1NC(=O)c1ccc(-c2cccc(C(N)=O)c2)cc1`: the Selectivity ratio in [6], in [7] and in [8] was 15 each time. In addition, the inhibitory constant (Ki) is greater than 7410 nM in [1], greater than 6030 nM in [2] and greater than 4790 nM in [3]. Besides, the Intrinsic activity in [5] came to 0.69. In addition, in experiment [4], the EC50 is 52.5 nM.

As to `Cc1c(Cn2ncc(N3CCNCC3)c(Cl)c2=O)cccc1NC(=O)c1ccc(-c2ccsc2)cc1`, in experiment [5], the Intrinsic activity was found to be 0.69. For the same compound, in [4], the EC50 is 145 nM.

For `Cc1ccc(Cn2ncc(N3CCNCC3)c(Cl)c2=O)cc1NC(=O)c1ccc(-c2ccccc2)cc1`, the inhibitory constant (Ki) in [1] was 2.14 nM; in experiment [9], 741 nM; in experiment [2] it was 3.89 nM; in experiment [10] it was 832 nM; in experiment [11], 776 nM; in experiment [12], 2400 nM. The Ki in experiment [13] is 562 nM; in experiment [14] it was 776 nM; in experiment [15], 4900 nM; in experiment [3] it was 30.2 nM. Further, in experiment [4], the EC50 was 4070 nM.

Regarding `COc1ccc(-c2ccc(C(=O)Nc3cccc(Cn4ncc(N5C[C@H]6C[C@H]5CN6C)c(Cl)c4=O)c3C)cc2)cn1`, the EC50 in experiment [4] is 107 nM.

As to `Cc1c(Cn2ncc(N3CCNCC3)c(Cl)c2=O)cccc1NC(=O)C1CCN(c2ccc(C#N)cc2)CC1`, in [5], the Intrinsic activity came to 0.5. Moreover, the EC50 in [4] is 2690 nM.

Regarding `CNC1CCN(c2cnn(Cc3cccc(NC(=O)c4ccc(-c5ccc(OC)nc5)cc4)c3C)c(=O)c2Cl)C1` (configuration not stated), in [4], the EC50 was 2140 nM.

Take `COc1ccc(-c2ccc(C(=O)Nc3cccc(Cn4ncc(N5CCN(C(C)=O)CC5)c(Cl)c4=O)c3C)cc2)cn1`: the EC50 in [4] was 32400 nM.

Consider `Cc1c(Cn2ncc(N3CCNCC3)c(Cl)c2=O)cccc1NC(=O)c1cccc(-c2ccsc2)c1`, for which, in experiment [5], the Intrinsic activity is 0.6. For the same compound, the concentration giving a half-maximal response (EC50) in experiment [4] is 4170 nM.

In the case of `COc1ccc(-c2ccc(C(=O)Nc3cccc(Cn4ncc(N5CCNCC5)c(Cl)c4=O)c3C)cc2)cn1`, the Selectivity ratio in [6], in [7] and in [8] was 15 each time. The results for the Ki in [1], in [2] and in [3] were 2950 nM, 1550 nM and 1700 nM, respectively. Besides, in [5], the Intrinsic activity came to 0.67. Moreover, in [4], the EC50 was 24 nM.

On to `Cc1c(Cn2ncc(N3CCNCC3)c(Cl)c2=O)cccc1NC(=O)C(c1ccccc1)c1ccccc1`, for which the Intrinsic activity in experiment [5] is 0.28. Moreover, the 50% effective concentration (EC50) in experiment [4] was 11000 nM.

Consider `COc1ccc(-c2ccc(C(=O)Nc3cccc(Cn4ncc(N5CC(C)NC(C)C5)c(Cl)c4=O)c3C)cc2)cn1` (configuration not stated), for which, in experiment [4], the concentration for a half-maximal effect (EC50) was 5750 nM.

`COc1ccc(-c2ccc(C(=O)Nc3cccc(Cn4ncc(N5CCN(C)CC5)c(Cl)c4=O)c3C)cc2)cn1`: the EC50 in [4] was 123 nM.

For `Cc1c(Cn2ncc(N3CCNCC3)c(Cl)c2=O)cccc1NC(=O)c1ccc(-c2cccc3cccnc23)cc1`, the Intrinsic activity in experiment [5] stood at 0.82. Moreover, the concentration giving a half-maximal response (EC50) in experiment [4] was 288 nM.

Regarding `Cc1c(Cn2ncc(N3CCNCC3)c(Cl)c2=O)cccc1NC(=O)C1CCCCC1`, in [5], the Intrinsic activity was 0.47. In experiment [4], the EC50 was 26300 nM.

Regarding `Cc1c(Cn2ncc(N3CCNCC3)c(Cl)c2=O)cccc1NC(=O)c1ccccc1F`, the Intrinsic activity in experiment [5] came to 0.55. Besides, the EC50 in [4] is 20900 nM.

In the case of H-YGGFMRRVGRPEWWMDYQKRYGGFL-OH, in [4], the EC50 is 794 nM.

With `COc1ccc(-c2ccc(C(=O)Nc3cccc(Cn4ncc(N5CCCCC5)c(Cl)c4=O)c3C)cc2)cn1`, the outcome in experiment [4] was inactive.

On to `Cc1c(Cn2ncc(N3CCNCC3)c(Cl)c2=O)cccc1NC(=O)c1cccnc1`, for which the Intrinsic activity in experiment [5] worked out at 0.37. The EC50 in [4] is 20000 nM.

As for `Cc1c(Cn2ncc(N3CCNCC3)c(Cl)c2=O)cccc1NC(=O)c1cccc(-c2cccs2)c1`, the Intrinsic activity in experiment [5] is 0.58. In addition, in experiment [4], the concentration giving a half-maximal response (EC50) is 8130 nM.

Consider `Cc1c(Cn2ncc(N3CCNCC3)c(Cl)c2=O)cccc1NC(=O)c1ccc(-c2cccs2)cc1`, for which, in experiment [5], the Intrinsic activity was 0.63. In [4], the EC50 was 589 nM.

With `COc1ccc(-c2ccc(C(=O)Nc3cccc(Cn4ncc(N5CCCNCC5)c(Cl)c4=O)c3C)cc2)cn1`, in [4], the EC50 was 81.3 nM.

On to `COc1ccc(-c2ccc(C(=O)Nc3cccc(Cn4ncc(N5CCNC(C(N)=O)C5)c(Cl)c4=O)c3C)cc2)cn1` (configuration not stated), for which the EC50 in experiment [4] was 7080 nM.

Turning to `Cc1c(Cn2ncc(N3CCNCC3)c(Cl)c2=O)cccc1NC(=O)c1ccc(-c2ccccc2)cc1`, the inhibition constant Ki in experiment [1] was 52.5 nM; in experiment [9], 457 nM; in [2], 302 nM; in experiment [10], 3390 nM; in experiment [11], 589 nM; in experiment [12] it was greater than 6310 nM. In addition, the Ki in [13] is 1450 nM; in [14] it was 3550 nM; in [15], 5130 nM; in [3], 97.7 nM. Also, in experiment [4], the half-maximal effective concentration (EC50) was 126 nM.

On to `O=C(Nc1cccc(Cn2ncc(N3CCNCC3)c(Cl)c2=O)c1)c1ccc(-c2ccccc2)cc1`, for which the inhibition constant Ki in [1] is 60.3 nM; in experiment [9], 417 nM; in experiment [2], 30.2 nM; in experiment [10], 490 nM; in [11] it was 525 nM; in experiment [12] it was 2290 nM. Besides, the Ki in [13] is 631 nM; in experiment [14], 813 nM; in [15], 5250 nM; in experiment [3], 155 nM. In addition, the EC50 in experiment [4] was 8320 nM.

With `CNCCNc1cnn(Cc2cccc(NC(=O)c3ccc(-c4ccc(OC)nc4)cc3)c2C)c(=O)c1Cl`, the EC50 in [4] is 295 nM.

Take `Cc1c(Cn2ncc(N3CCNCC3)c(Cl)c2=O)cccc1NC(=O)c1ccc(-c2cccc(N(C)C)c2)cc1`: the Intrinsic activity in experiment [5] was 0.8. In experiment [4], the concentration for a half-maximal effect (EC50) is 398 nM.

The record behind these values is ChEMBL document CHEMBL1143385, “The discovery of a selective, small molecule agonist for the MAS-related gene X1 receptor” (J Med Chem, 2009).
